RAM network inh = inhibitors of the yeast RAM network; S. cerevisiae dse1pr::URA3 reporter, 5-FOA growth OD615, 2 d; analog-sensitive cbk1-as2 kinase mutant strain; inhibition, % at 50 µM; 1.8% of 190,000 active;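 active means inhibition above a set limit, 3 SD over mean compound inhibition, cut at about 8.4% in these data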;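 further: 0% = DMSO-only wells with no growth and 100% = 10 µM 1-NA-PP1 full growth; inhibition rescues growth on 5-FOA so higher OD means more RAM inhibition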
Dynein cargo inh = dynein cargo transport inhibition; 3617.4 mouse cells, GR-EGFP nuclear translocation imaging; test concentration mostly 20 µM; stimulated with dexamethasone, 1 µM; active compounds read low; z-score, hits read low; 0.47% of 220,000 active; AID 1381;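 active means plate z-score of nuclear minus cytoplasmic receptor signal below a set negative limit, without overly bright fluorescence or cell loss, cut at about -3.5 in these data, passing the limit was not always enough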;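 further: z-score of nuclear minus cytoplasmic ring GR-EGFP intensity difference per well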
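Medium: Induction medium lacking tetracycline, stripped serum | Probe or stimulus: 1.0 µM final dexamethasone stimulus | Schedule: 48 h induction, then 1 h compound, then 30 min agonist, 37 °C | Signal: Automated 10x imaging of fixed Hoechst-stained cells | Evaluation: Per-cell GR-EGFP intensity, nucleus versus surrounding cytoplasmic ring, well-averaged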
pCIP destab = lowers stability of the mouse p/CIP coactivator protein. Q05BA5. AID 1984. 0.01% of 290,000 active. decrease of EGFP signal, % at 10 µM. F442A p/CIP-EGFP cells, EGFP fluorescence, 16 h;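 active means EGFP signal decrease of at least 30% at 10 µM or well 3 SD below plate mean, unless failing retest; inactive means the rest, including hits failing retest or dose response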
p47phox inh = inhibitors of human p47phox binding | P14598 | AID 1274 | p47phox/p22phox peptide binding, fluorescence polarization, 2 h | inhibition, % at 24.7 µM | 0.53% of 220,000 active;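 active means inhibition above about 30%, limit read from the data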;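 further: 0% = p47phox with labelled peptide and 100% = labelled peptide alone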
* marks the source's active call; other numbers are inactive results; nt = no result shown; + = active, no number. Most compounds without a hit are left out; they make up all but 1.9% or so of the library.

SMILES	RAM network inh	Dynein cargo inh	pCIP destab	p47phox inh
O=C(N/N=C/c1ccc([N+](=O)[O-])o1)c1cc(-c2ccncc2)nc2ccccc12	0.8	-5.01*	-8.4	-44.3
COc1ccc(COc2cc(-c3cccc(OC)c3)nc3ccc(NC(=O)c4ccc(Cl)cc4)cc23)cc1	8.4*	0.279	0.9	-12.3
O=C(Nc1cccc(Cl)c1)c1ccc(=O)[nH]n1	nt	nt	-5.7	nt
COc1ccc2c(c1)CCc1c-2nc2ccccc2c1N1CCOCC1	nt	-0.309	-2.9	-15.3
CCc1noc(C)c1C(=O)Nc1ccc(C(F)(F)F)cc1	nt	nt	2.6	nt
CCC(C(=O)NCCCN(CC)Cc1ccccc1)n1nc(C)c2sc3ccccc3c2c1=O (stereo not drawn)	nt	nt	-3.9	nt
O=C(CCSc1ccccc1Cl)Nc1cccc([N+](=O)[O-])c1	8.9*	-0.561	-12.8	0.7
Cc1cc(CSc2ccccc2)ccc1NC(=O)COc1ccccc1	8.6*	0.0831	4.7	0.3
COc1cccc(C2Nc3ccc4ccccc4c3C3=C2C(=O)CC(C)(C)C3)c1OCC(=O)O (stereo not drawn)	nt	nt	-2.7	nt
CCC1=NN2C(=N)/C(=C\c3cccn3-c3ccc(Br)cc3)C(=O)N=C2S1	-0.4	-0.648	-5.0	42.5*
CCCNC(=O)CN(C)CC(=O)Nc1ccccc1C#N	0.1	0.787	7.9	15.8
O=C(/C=C/c1cccc([N+](=O)[O-])c1)NCCSc1ccccc1	-1.4	-0.432	1.9	1.7
CCN(CC)c1ccc2cc(-c3nnc(-c4ccccc4)o3)c(=O)oc2c1	4.7	-4.52*	-101.7	-57.5
O=C(CSc1nnnn1-c1cccc2ccccc12)NC(C(=O)O)(c1ccccc1)c1ccccc1	8.8*	-0.721	-5.1	-6.0
COc1ccccc1P(=O)(Cc1ccccc1)c1ccccc1 (stereo not drawn)	nt	nt	-10.2	nt
Cc1ccc(NC(=O)Cn2nnc(-c3ccccc3NC(=O)c3cccs3)n2)cc1	8.4*	0.296	-1.3	-10.9
Cc1ccc(S(=O)(=O)NCCC(=O)OCC(=O)Nc2ccccc2Cl)cc1	1.2	-0.906	-11.5	33.0*
O=C(Nc1cccc(O)c1)c1cc2nc(-c3ccccc3)cc(-c3ccccc3)n2n1	9.7*	-0.302	-4.8	-2.2
COCCCNC(=O)c1c(N)n(/N=C/c2cccnc2)c2nc3ccccc3nc12	10.8*	-1.46	6.9	-11.5
CC/C(=N\OC(=O)c1ccc(OC(C)C)cc1)c1ccc(C)cc1	4.0	2.37	3.3	-17.2
CC[n+]1c(/C=C(\C)OC)sc2ccccc21	-0.1	-0.973	-7.9	-27.0
Cc1ccc(C)c(OCC(=O)Nc2ccc(S(=O)(=O)Nc3onc(C)c3C)cc2)c1	nt	nt	-7.2	nt
COc1ccccc1NC(=O)c1ccc(COc2ccccc2OC)o1	5.4	3.05	2.7	21.0
CNC(=O)c1ncoc1-c1ccc(Cl)cc1	nt	-0.345	-6.7	-14.5
S=C(Sc1ccc(Cl)cc1)Sc1ccc(Cl)cc1	nt	-5.11*	-14.7	-3.9
SMILES	RAM network inh	Dynein cargo inh	pCIP destab	p47phox inh
Cc1cc2[nH]c3c(c[n+](C)c4ccccc34)c2cc1C	3.0	-4.36*	-6.0	49.8*
COc1cc([N+](=O)[O-])cc2cc(C(=O)N3CCN=C3c3ccccc3)c(=O)oc12	8.9*	-0.362	3.6	-5.4
CC(=O)c1sc2nsc(SCCN3CCCCC3)c2c1N	nt	-0.494	-8.5	6.9
Cc1nc2ccccc2c2oc(C(=O)N3CCN(c4ccc([N+](=O)[O-])cc4)CC3)cc12	nt	nt	-7.3	nt
COc1ccc(NC(=O)CN(C)Cc2cccs2)cc1Cl	nt	nt	-20.1	nt
N#Cc1ccc(C(=O)OCC(=O)N2CCCC2)cc1	nt	nt	-10.0	nt
CN1CCN(CCCC(=O)c2ccc(F)cc2)CC1	0.1	-0.874	5.4	63.9*
COc1cc(-c2[nH]ncc2CN(C)Cc2cc(C)[nH]n2)cc(OC)c1OC	0.7	-0.625	1.8	36.4*
Cc1cccc(COCC(Cc2ccccc2)N2CCN(C(=O)c3cc(Cl)cc(Cl)c3)CCC2=O)c1 (stereo not drawn)	11.1*	1.27	-1.2	-5.5
COc1ccc(OC)c2c1sc(=NC(=O)c1cccc(N3C(=O)CCC3=O)c1)n2C	2.5	-0.494	0.6	5.6
Cc1ccc(C(=O)NNC(=O)CCCN2C(=O)/C(=C/c3ccccc3Cl)SC2=S)cc1	10.1*	-0.0579	-1.6	9.3
CN(C)S(=O)(=O)c1cccc(NC(=O)COC(=O)CCSc2ccc(Cl)cc2)c1	7.8	0.015	-1.8	-6.2
O=[N+]([O-])c1ccc(N/N=C/c2sc(N3CCOCC3)nc2-c2ccccc2)c(S(=O)(=O)Nc2ccccc2Cl)c1	8.4*	-3.52	-227.0	-93.8
CC(C)(C)N/N=C/c1c(O)n(-c2ccc(Cl)cn2)c(=O)c2ccccc12	8.5*	-0.376	-5.1	-8.1
CN=C(Nc1ccc(Cl)cc1)c1ccc(C(F)(F)F)cc1	-0.1	-0.0363	-24.2	-12.1
CCC(=NCc1ccc(Cl)c(Cl)c1)c1nc(-c2ccco2)oc1O	10.6*	-0.0964	-11.8	-13.2
Cc1ccc(Cl)cc1N(CC(=O)NC(C)c1ccccc1)S(C)(=O)=O (stereo not drawn)	nt	nt	-6.0	nt
Cc1cc(N=Nc2ccccc2)c(NCC(O)C(O)C(O)CO)cc1C (stereo not drawn)	10.1*	-0.491	5.6	-13.1
COC(=O)c1ccccc1NC(=O)c1ccc(COc2cc(C)cc(C)c2)o1	11.2*	0.152	9.3	-7.9
CCOC(=O)c1nn(-c2ccc(OCC)cc2)c2nc(-c3ccco3)c(C#N)c(=O)n12	2.7	-1.1	-4.0	-12.1
O=C(Nc1cccc(C(F)(F)F)c1)N1CCC(c2nc(-c3ccc(F)cc3)no2)CC1	10.0*	1.14	2.1	7.2
CCOC(=O)c1c(NC(=O)CSc2nnc(Cc3ccccc3)o2)sc(C(C)=O)c1C	9.0*	0.598	-7.1	-33.3
COc1cc(-c2nnc(SCc3ccccc3Cl)o2)cc(OC)c1OC	10.6*	-0.861	-8.5	-4.4
CCc1ccc2nc(N3C(=O)c4oc5ccccc5c(=O)c4C3c3ccc(OC)c(OC)c3)sc2c1 (stereo not drawn)	3.5	0.505	0.4	37.8*
N#Cc1c(C(F)(F)F)cc(-c2ccc(Cl)c(Cl)c2)nc1SCCN1CCOCC1	2.1	-0.856	-8.4	-9.2
SMILES	RAM network inh	Dynein cargo inh	pCIP destab	p47phox inh
O=C(O)c1cccc(NC(=O)c2ccc(Cl)c(S(=O)(=O)N3CCCCCC3)c2)c1	9.7*	-0.241	7.7	3.2
CCOC(=O)c1cnn(-c2nc(-c3ccccc3)cs2)c1C(F)(F)F	10.2*	0.591	-2.2	-10.1
Cn1nc(-c2ccccc2)c(CSc2ccccc2Cl)c1Cl	0.8	0.419	-9.1	34.2*
CCOc1ccc(NC(=O)N2CCC(NC(=O)C(Cc3ccccc3OC)NC(C)=O)CC2)cc1 (stereo not drawn)	nt	nt	-1.6	nt
CCOC(=O)C1=C(COc2ccc(C)cc2)NC(=O)NC1c1cc(C)ccc1C (stereo not drawn)	6.3	-0.407	-14.3	+
Cc1ccc2oc(Nc3nc(-c4ccccc4)cc(=O)[nH]3)nc2c1	0.0	-0.851	-4.7	45.3*
O=[N+]([O-])c1ccc(N2CCSCC2)cc1	3.8	2.19	-7.0	-7.1
